Source: PubChem (Broad Institute)
In the library only some 2.5% were active in any assay of this set; here they are far more common.
E-selectin induc = E-selectin induction in HUVECs, primary screen, imaging, HUVEC, immunofluorescence imaging, single point; activation, % at 7.58 µM; P16581; AID 686992, 2013; actives 0.37% (n = 260,000); normalized: neutral wells 0, TNF-alpha wells 100;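 active = mean E-selectin-positive cell signal at least 10% of the positive control, reached in at least 60% of replicates, without over 20% cell loss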
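material = human umbilical vein endothelial cells (HUVEC), E-selectin induction | quantity = 3,000 cells/well | medium = EGM-2 growth medium on 0.1% gelatin-coated wells | technique = immunofluorescence imaging | read-out basis = % PE-positive cells | control set = TNF-alpha positive control, DMSO neutral control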
PglD inh = C. jejuni PglD acetyltransferase inhibitors, primary screen, biochemical, DTNB colorimetric, single point | inhibition, % at 12.5 µM | actives 0.098% (n = 360,000) | UDP-N-acetylbacillosamine N-acetyltransferase PglD (Campylobacter jejuni) | AID 602405, 2012 | purified PglD enzyme, DTNB colorimetric CoA detection; in the data active = inhibition above about 16%, passing the limit was not always enough
SIRT5 inh = SIRT5 desuccinylase inhibitors, primary screen, biochemical, fluorescence imaging, single point, set 5; NAD-dependent protein deacylase sirtuin-5, mitochondrial (Homo sapiens), Q9NXA8; Purified SirT5, succinyl-peptide AMC, trypsin-coupled fluorescence; inhibition, % at 15 µM; actives 1.1% (n = 330,000); AID 652115, 2013; in the data active = inhibition above about 15%
DENV2 CPE rescue = inhibitors of DENV2 cytopathic effect, primary screen, cell-based, plate reader, single concentration | DENV2-infected cells, cytopathic effect rescue | CPE inhibition, % at 9.99 µM | actives 1.7% (n = 350,000) | AID 651640, 2012; in the data active = CPE inhibition above about 20%, passing the limit was not always enough; tested in BHK-21 cells;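 note: 0% = median of neutral control wells and 100% = median of positive control wells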
ERAP1 inh = human ERAP1 aminopeptidase inhibitors, primary screen, biochemical, single point, plate reader. Endoplasmic reticulum aminopeptidase 1 (Homo sapiens), Q9NZ08. actives 0.15% (n = 340,000). AID 652197, 2013. inhibition, % at 10.7 µM. recombinant ERAP1, Leu-AMC fluorescence, 60 min;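 active = mean replicate inhibition of at least 30%, or all replicates individually reaching that 30% level; inactive = mean below 30% and not every replicate reaching it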;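 note: 0% = neutral control wells and 100% = L-leucinethiol positive control wells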
* = called active by the depositor; nt = no result given; ! = not active in a repeat.

SMILES	E-selectin induc	PglD inh	SIRT5 inh	DENV2 CPE rescue	ERAP1 inh
OCc1ccccc1-c1ccc2nncn2c1	0	8	nt	2	6
C[C@@H]1CN([C@H](C)CO)S(=O)(=O)c2ccc(C3=CCCC3)cc2O[C@H]1CN(C)C(=O)Cc1ccncc1	1	3	4	-5	0
COC(=O)C1=C(C)N(Cc2ccc(Cl)cc2)C(=S)NC1c1ccc(Br)cc1 (stereo unspecified)	1	nt	-4	25*	2
C[C@H](CO)N1C[C@H](C)[C@@H](CN(C)Cc2ccc3c(c2)OCO3)Oc2ccc(NS(=O)(=O)c3cn(C)cn3)cc2CC1=O	0	-5	nt	45*	nt
C[C@H](CO)N1C[C@H](C)[C@@H](CN(C)S(=O)(=O)c2ccccc2F)Oc2cc(C#Cc3cccc(F)c3)ccc2S1(=O)=O	2	1	1	nt	5
COc1ccc2cc(C(=O)OC(C)C)sc(=O)c2c1OC	nt	-3	nt	nt	nt
O=C(C[C@H]1CC[C@@H]2[C@H](COC[C@H](O)CN2C(=O)c2ccccn2)O1)N1CCN(c2ccccc2)CC1	0	-1	9	39*	-5
C[C@@H]1CCCCO[C@H](CN(C)C)[C@H](C)CN([C@@H](C)CO)C(=O)c2cc(NS(=O)(=O)c3ccc(F)cc3)ccc2O1	0	-2	-2	0	1
CCC(=O)N1CC[C@H]2[C@H](CO)Nc3ccc(C#Cc4ccc(OC)cc4)cc3[C@H]21	1	nt	4	56*	2
O=C(N[C@@H]1CC[C@@H](CCn2cc(C3CCCC3)nn2)O[C@H]1CO)c1cccnc1	0	nt	-6	29*	2
C[C@@H]1CCCCO[C@H](CN(C)C(=O)NC2CCCCC2)[C@@H](C)CN([C@@H](C)CO)C(=O)c2cc(NS(=O)(=O)c3ccccc3)ccc2O1	0	0	1	-13	2
O=S(=O)(c1ccccc1)N1CC[C@H]2[C@H](CO)Nc3ccc(-c4ccccc4F)cc3[C@H]21	1	0	nt	nt	nt
O=C(O)CCNc1ccc(NCCC(=O)O)c2c1C(=O)c1ccccc1C2=O	nt	nt	17*	-3	4
C[C@H]1CN([C@@H](C)CO)C(=O)c2cc(NC(=O)CCCN(C)C)ccc2O[C@@H]1CN(C)S(=O)(=O)c1cn(C)cn1	-3	-2	2	38*	1
FC(F)(F)c1ccc(Oc2ccc3ccccc3c2Br)nc1	nt	nt	24*	-7	-1
Cc1ccccc1S(=O)(=O)/N=C(/c1ccccc1)N1CCOCC1	nt	nt	16*	1	-4
O=C(Nc1ccccc1)C1CC(=O)N(Cc2ccccc2)C1 (stereo unspecified)	nt	-1	-2	0	1
O=C(CC(F)(F)F)N1C[C@H]2[C@@H](c3ccccc31)[C@@H](CO)N2C(=O)C1CCCCC1	1	-1	-1	13	-1
COc1ccc(CN2CCN(Cc3ccc4ccccc4c3)CC2)cc1OC	0	-11	-1	0	1
O=C(O)c1ccc(S(=O)(=O)N(Cc2ccccc2)C2CCCCC2)cc1	24	-6	22*	-1	-2
C[C@@H]1CN([C@@H](C)CO)C(=O)c2cc(C#CC3CCCC3)cnc2O[C@@H]1CN(C)C(=O)C1CCC1	-1	0	1	-4	3
COc1ccc2c3c(n(C)c2c1)[C@H](CO)N(S(C)(=O)=O)CC31CCN(Cc2nccs2)CC1	0	nt	5	24*	-3
Cc1cc(F)cc(-c2cc(C(=O)NCC3CCCCC3)[nH]n2)c1	0	1	0	27*	-2
Cc1cc(C)c2oc(C(=O)N(Cc3ccccc3)c3ccccn3)cc(=O)c2c1	0	nt	nt	-4	1
COc1ccc(CN(C)C[C@@H]2Oc3ccc(NC(=O)C4CCCCC4)cc3C(=O)N([C@@H](C)CO)C[C@@H]2C)cc1	0	2	-4	38*	nt
Cn1c(Cn2nnc3ccccc32)nnc1SCC(=O)Nc1ccc2c(c1)OCO2	nt	4	-2	-5	4
CC(=O)CSc1ccc(-c2nc3cc(C)c(C)cc3[nH]2)cn1	0	nt	-2	27*	-5
